The results in this text go back to ChEMBL document CHEMBL1955822, “Camptothecin (CPT) directly binds to human heterogeneous nuclear ribonucleoprotein A1 (hnRNP A1) and inhibits the hnRNP A1/topoisomerase I interaction” (Bioorg Med Chem, 2011).

The source made the active and inactive calls. The rule behind the calls is not given here.

In test [1] the test system is Drosophila melanogaster. In words: Growth inhibition of Drosophila melanogaster expressing Hrb87F mutant KG02089 assessed as reduction in eclosion rate at 25 uM after 15 days. The class given is functional, organism-based. The gist of the method: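 Eggs of Hrb87F KG02089 mutant and CantonS wild-type immersed in 25 µM drug or DMSO in 4% EtOH/5% DMSO vehicle. Adults emerging within 15 days counted. Rate = N(mutant)/N(WT) × 100%. Means ± S.E. of three independent experiments.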

Test [2] has as its target T1, Heterogeneous nuclear ribonucleoprotein A1 (Homo sapiens, UniProt P09651). The test can be described thus: Binding affinity to human hnRNP A1 expressed in HeLa cells after 16 hrs by avidin-agarose bead pull down assay. It counts as cell-based. The method in brief:
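HeLa cells grown in DMEM/10% FCS, 37 °C, 5% CO2; 10^7 cells lysed 1 min in Tris pH 8.0/NaCl/EDTA/0.5% Triton-X; supernatant precleared on avidin-agarose, then 16 h at 4 °C with biotinylated CPT probe (1 mM stock, 1:10 into lysate) or DMSO; avidin-agarose capture 1 h at 4 °C, PBS washes, SDS-PAGE, anti-hnRNP A1 western blot with chemiluminescence.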

For test [3], the target named is T1, Heterogeneous nuclear ribonucleoprotein A1. In words: Binding affinity to recombinant GST-tagged human hnRNP A1 expressed in Escherichia coli after 16 hrs by avidin-agarose bead pull down assay. The method in brief:
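Lysate of E. coli expressing hnRNP A1-GST made by sonication in Tris pH 8.0/150 mM NaCl/EDTA/PMSF. Precleared on avidin-agarose, then mixed with biotinylated CPT probe (1 mM stock, 1:10) or DMSO for 16 h at 4 °C. Bound material captured 1 h on avidin-agarose, washed five times in PBS, run on 15% SDS-PAGE and immunoblotted for hnRNP A1.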

Test [4] has the same target. The test can be described thus: Binding affinity to recombinant GST-tagged human hnRNP A1 expressed in Escherichia coli using QCM biosensor by Scatchard plot analysis. The method in brief:
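Quartz crystal microbalance with GST-affinity-purified hnRNP A1-GST immobilised on gold electrode; cuvette of PBS–10% DMSO at 25 °C; CPT injected at final 12.5–250 nM; frequency change monitored; Langmuir and Scatchard plots; means ± S.E. of three independent experiments.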

Test [5] has the same target. In words: Inhibition of recombinant GST-tagged human hnRNP A1/his-tagged top1 cap region interaction expressed in Escherichia coli by SPR biosensor analysis. The gist of the method: (§1)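 Biacore SPR, CM5 chip with His-tagged top I cap region (215–433) amine-coupled at pH 5, about 10,000 RU. hnRNP A1-GST injected at various concentrations with or without CPT in HBS-EP/5% DMSO, 20 µl/min, 25 °C. Data analysed by Langmuir and Lineweaver-Burk plots under a non-competitive inhibition model.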

Test [6] shares this target. The test can be described thus: Noncompetitive inhibition of recombinant GST-tagged human hnRNP A1 binding to recombinant His-tagged top1 cap region by SPR biosensor analysis. The gist of the method:
as §1

The test system of test [7] is Drosophila melanogaster. The test can be described thus: Growth inhibition of Drosophila melanogaster expressing Hrb87F mutant KG02089 assessed as reduction in eclosion rate after 15 days. The class given is functional, organism-based. The method in brief: (§2)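 Drosophila eggs from 20 adults (laid over 24 h) immersed in 250 µl CPT at 0, 5, 12.5, 25 or 50 µM in 4% EtOH/5% DMSO. Adults emerging within 15 days counted. Eclosion rate = N(µM)/N(0 µM) × 100%, compared with wild-type CantonS. Means ± S.E. of three independent experiments.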

Test [8] relates to Drosophila melanogaster. The test can be described thus: Growth inhibition of Drosophila melanogaster expressing Hrb87F mutant BG02743 assessed as reduction in eclosion rate after 15 days. The class given is functional, organism-based. The method in brief: as §2
The subject of test [9] is Drosophila melanogaster. The test can be described thus: Growth inhibition of 7 day-old Drosophila melanogaster pupa expressing Hrb87F mutant KG02089 at 25 to 50 uM after 15 days. It counts as functional, organism-based. The method in brief: (§3)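 Drosophila eggs from 20 adults (laid over 24 h) immersed in 250 µl CPT at 0, 5, 12.5, 25 or 50 µM in 4% EtOH/5% DMSO. Development and pupal phenotype followed at 5, 7 and 14 days after dosing. Wild-type CantonS served as reference.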

Test [10] relates to Drosophila melanogaster. The test can be described thus: Growth inhibition of 7 day-old Drosophila melanogaster pupa expressing Hrb87F mutant BG02743 at 25 to 50 uM after 15 days. It counts as functional, organism-based. The method in brief: as §3
Test [11] addresses T1, Heterogeneous nuclear ribonucleoprotein A1. In words: Inhibition of recombinant GST-tagged human hnRNP A1/his-tagged top1 cap region interaction expressed in expressed in Escherichia coli assessed as pBR322 DNA relaxation after 30 mins by agarose gel electrophoresis. The method in brief: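 Calf thymus topoisomerase I (2 U) incubated with 1 µg supercoiled pBR322 in Tris pH 8/KCl/MgCl2/DTT/spermidine/BSA, with or without 100 µM CPT or 0.5 µM hnRNP A1-GST, for 30 min at 37 °C. Reaction stopped with SDS at 75 °C, then proteinase K digestion. Products run on 1% agarose gel and stained with EtBr.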

T1 sequence (P09651 whole entry): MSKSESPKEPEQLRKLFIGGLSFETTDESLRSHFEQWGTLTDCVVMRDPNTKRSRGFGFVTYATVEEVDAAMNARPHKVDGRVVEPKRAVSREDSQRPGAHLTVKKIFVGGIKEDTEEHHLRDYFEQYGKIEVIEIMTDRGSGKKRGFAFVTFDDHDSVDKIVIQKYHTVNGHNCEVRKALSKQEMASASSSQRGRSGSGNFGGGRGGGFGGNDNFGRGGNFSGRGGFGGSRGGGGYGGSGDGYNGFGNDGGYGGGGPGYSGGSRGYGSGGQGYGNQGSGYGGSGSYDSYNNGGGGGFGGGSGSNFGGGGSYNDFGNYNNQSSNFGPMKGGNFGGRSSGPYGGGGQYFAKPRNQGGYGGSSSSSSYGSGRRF

`CC(=O)O[C@H]1C(=O)[C@@]2(C)[C@H]([C@H](OC(=O)c3ccccc3)[C@]3(O)C[C@H](OC(=O)[C@H](O)[C@@H](NC(=O)c4ccccc4)c4ccccc4)C(C)=C1C3(C)C)[C@]1(OC(C)=O)CO[C@@H]1C[C@@H]2O`: in test [1], the “growth inhibition (GI)” value is “inactive”.
For `CC[C@@]1(OC(=O)CCCCCNC(=O)CCCC[C@@H]2SC[C@@H]3NC(=O)N[C@@H]32)C(=O)OCc2c1cc1n(c2=O)Cc2cc3ccccc3nc2-1`, the outcome in test [2] and in test [3] was Active.
As to `CCc1c2c(nc3ccc(OC(=O)N4CCC(N5CCCCC5)CC4)cc13)-c1cc3c(c(=O)n1C2)COC(=O)[C@]3(O)CC`, the “growth inhibition (GI)” value in test [1] is “inactive”.
Same read-out and setting: for `COc1cccc2c1C(=O)c1c(O)c3c(c(O)c1C2=O)C[C@@](O)(C(=O)CO)C[C@@H]3O[C@H]1C[C@H](N)[C@H](O)[C@H](C)O1` the value was “inactive”.
Turning to `CC[C@@]1(O)C(=O)OCc2c1cc1n(c2=O)Cc2cc3ccccc3nc2-1` [CAMPTOTHECIN], the Bmax in test [4] stood at 67 pg/mm2. In [4], the Kd was found to be 0.0827 µM. Moreover, the inhibition entry in test [5], in test [6] and in [11] was “Active” throughout. For the same molecule, the “growth inhibition (GI)” value in test [7] and in [8] was “Dose-dependent effect” throughout. The “growth inhibition (GI)” value in test [9] and in test [10] was “Active” throughout.
Turning to BLEOMYCIN, the “growth inhibition (GI)” value in test [1] was “inactive”.
